For experiment [1], the target named is Myosin-IIIb (Homo sapiens) (UniProt Q8WXR4). Kind of experiment: Inhibition of MYO3B (unknown origin) at 1 uM by Ambit Kinomescan binding assay relative to control. The essentials: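 In vitro ATP-site competition binding assay against a panel of over 420 kinases (KinomeScan), with compound tested at 10 or 1 μM.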
In experiment [2] the target is Phosphatidylinositol 4,5-bisphosphate 3-kinase catalytic subunit beta isoform (Homo sapiens) (UniProt P42338). Kind of experiment: Inhibition of PIK3CB ATP labeling site in human A-375 cells at 5 uM by KiNativ Profiling analysis relative to control. The class given is cell-based.
Experiment [3] deals with Serine/threonine-protein kinase MARK2 (Homo sapiens) (UniProt Q7KZI7). In words: Inhibition of MARK2 Lys2 labeling site harbouring FIVHRDLKAENLLLDADMNIK in human A-375 cells at 0.5 uM by KiNativ Profiling analysis relative to control. It is filed as cell-based.
The target of experiment [4] is Tyrosine-protein kinase Blk (Homo sapiens) (UniProt P51451). Kind of experiment: Inhibition of BLK (unknown origin) at 1 uM by Ambit Kinomescan binding assay relative to control; values are per cent of control.
Experiment [5] deals with Myosin light chain kinase (Homo sapiens) (UniProt Q32MK0). Kind of experiment: Inhibition of MLCK (unknown origin) at 1 uM by Ambit Kinomescan binding assay relative to control; values are per cent of control.
Experiment [6] deals with Serine/threonine-protein kinase Chk2 (Homo sapiens) (UniProt O96017). Kind of experiment: Inhibition of CHEK2 (unknown origin) at 10 uM by Ambit Kinomescan binding assay.
The target of experiment [7] is Serine/threonine-protein kinase SIK2 (Homo sapiens) (UniProt Q9H0K1). Kind of experiment: Inhibition of SIK2 (unknown origin) at 10 uM by Ambit Kinomescan binding assay.
Experiment [8] concerns the target Rho-associated protein kinase (Homo sapiens) (UniProt O75116+Q13464). Kind of experiment: Inhibition of ROCK1/2 K2 labeling site in human Huh-7 cells at 10 uM by KiNativ Profiling analysis relative to control. The class given is cell-based.
The target of experiment [9] is T1, Mitogen-activated protein kinase 13 (Homo sapiens) (UniProt O15264).
T1 sequence (whole entry): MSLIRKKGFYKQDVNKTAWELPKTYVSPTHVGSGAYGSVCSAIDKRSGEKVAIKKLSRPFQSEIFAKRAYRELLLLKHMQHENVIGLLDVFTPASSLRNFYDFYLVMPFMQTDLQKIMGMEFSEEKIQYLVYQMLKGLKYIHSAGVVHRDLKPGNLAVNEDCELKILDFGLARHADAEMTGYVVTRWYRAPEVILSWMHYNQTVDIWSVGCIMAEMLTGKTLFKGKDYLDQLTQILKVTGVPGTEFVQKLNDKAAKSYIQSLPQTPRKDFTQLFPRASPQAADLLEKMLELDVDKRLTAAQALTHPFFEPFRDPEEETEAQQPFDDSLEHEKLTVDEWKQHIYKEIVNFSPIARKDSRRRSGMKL
Kind of experiment: Inhibition of p38delta (unknown origin) at 10 uM by Ambit Kinomescan binding assay relative to control; values are per cent of control.

The target of experiment [10] is Cyclin-dependent kinase 5 (Homo sapiens) (UniProt Q00535). In words: Inhibition of CDK5 Lys2 labeling site harbouring DLKPQNLLINR in human Huh-7 cell lysate at 1 uM by KiNativ Profiling analysis relative to control. The class given is subcellular.
Experiment [11] addresses Serine/threonine-protein kinase SIK1 (Homo sapiens) (UniProt P57059). Kind of experiment: Inhibition of SIK Lys2 labeling site in human Huh-7 cell lysate at 1 uM by KiNativ Profiling analysis relative to control. It is filed as subcellular.
In experiment [12] the target is Casein kinase I isoform delta (Homo sapiens) (UniProt P48730). Kind of experiment: Inhibition of CK1d Lys2 labeling site in human Huh-7 cells at 1 uM by KiNativ Profiling analysis relative to control. It is filed as cell-based.
For experiment [13], the target named is T2, Serine/threonine-protein kinase TAO2 (Homo sapiens) (UniProt Q9UL54).
T2 sequence (whole entry): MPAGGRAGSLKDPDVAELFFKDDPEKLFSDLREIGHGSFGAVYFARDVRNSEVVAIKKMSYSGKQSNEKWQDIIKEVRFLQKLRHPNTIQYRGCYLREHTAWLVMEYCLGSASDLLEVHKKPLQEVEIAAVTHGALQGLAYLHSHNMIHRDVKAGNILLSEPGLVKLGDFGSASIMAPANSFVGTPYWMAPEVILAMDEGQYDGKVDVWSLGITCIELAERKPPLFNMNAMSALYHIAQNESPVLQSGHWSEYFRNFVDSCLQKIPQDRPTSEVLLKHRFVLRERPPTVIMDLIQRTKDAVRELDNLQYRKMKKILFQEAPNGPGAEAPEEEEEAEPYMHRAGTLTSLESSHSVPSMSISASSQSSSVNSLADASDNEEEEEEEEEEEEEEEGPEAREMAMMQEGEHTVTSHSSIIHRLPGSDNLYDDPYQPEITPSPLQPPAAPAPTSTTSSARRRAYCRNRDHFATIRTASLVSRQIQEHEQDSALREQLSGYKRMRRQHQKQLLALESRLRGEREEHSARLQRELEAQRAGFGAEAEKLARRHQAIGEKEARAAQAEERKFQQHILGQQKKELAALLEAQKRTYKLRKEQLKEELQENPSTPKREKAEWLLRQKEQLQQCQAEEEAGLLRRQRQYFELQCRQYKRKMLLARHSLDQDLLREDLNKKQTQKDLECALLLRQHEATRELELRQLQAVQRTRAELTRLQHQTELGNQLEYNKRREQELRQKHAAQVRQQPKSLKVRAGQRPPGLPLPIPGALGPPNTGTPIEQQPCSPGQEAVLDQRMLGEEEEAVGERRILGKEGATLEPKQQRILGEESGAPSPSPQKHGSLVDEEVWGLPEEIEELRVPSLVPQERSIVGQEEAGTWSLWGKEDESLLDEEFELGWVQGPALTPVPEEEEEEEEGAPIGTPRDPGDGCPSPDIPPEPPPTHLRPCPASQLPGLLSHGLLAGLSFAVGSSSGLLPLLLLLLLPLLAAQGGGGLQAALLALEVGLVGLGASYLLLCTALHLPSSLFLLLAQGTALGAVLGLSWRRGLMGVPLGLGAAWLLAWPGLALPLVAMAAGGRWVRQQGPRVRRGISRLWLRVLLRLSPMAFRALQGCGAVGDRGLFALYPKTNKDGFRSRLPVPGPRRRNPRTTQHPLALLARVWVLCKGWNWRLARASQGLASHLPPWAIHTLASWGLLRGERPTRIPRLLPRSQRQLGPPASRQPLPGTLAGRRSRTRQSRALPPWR
Kind of experiment: Inhibition of TAO2 Lys2 labeling site in human Huh-7 cells at 1 uM by KiNativ Profiling analysis relative to control. It is filed as cell-based.

Calls of active or inactive are those of the source. No cut-off for these calls is given here.

Sequence of Tyrosine-protein kinase Blk (Homo sapiens) (P51451 2-505 limits assumed): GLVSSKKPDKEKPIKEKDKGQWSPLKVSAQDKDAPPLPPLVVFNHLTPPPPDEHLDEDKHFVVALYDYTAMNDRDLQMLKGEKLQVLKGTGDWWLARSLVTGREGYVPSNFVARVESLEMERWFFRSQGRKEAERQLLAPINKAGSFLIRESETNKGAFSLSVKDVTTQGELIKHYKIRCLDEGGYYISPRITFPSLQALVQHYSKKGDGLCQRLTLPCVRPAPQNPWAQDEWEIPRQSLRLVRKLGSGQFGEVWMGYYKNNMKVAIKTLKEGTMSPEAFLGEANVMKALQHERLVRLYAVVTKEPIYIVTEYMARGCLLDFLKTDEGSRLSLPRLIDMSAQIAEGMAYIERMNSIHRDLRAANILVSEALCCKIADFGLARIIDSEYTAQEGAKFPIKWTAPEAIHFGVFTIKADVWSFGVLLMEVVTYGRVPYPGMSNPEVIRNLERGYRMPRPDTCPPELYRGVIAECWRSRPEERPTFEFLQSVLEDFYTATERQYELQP
Sequence of Serine/threonine-protein kinase Chk2 (Homo sapiens) (O96017 whole entry): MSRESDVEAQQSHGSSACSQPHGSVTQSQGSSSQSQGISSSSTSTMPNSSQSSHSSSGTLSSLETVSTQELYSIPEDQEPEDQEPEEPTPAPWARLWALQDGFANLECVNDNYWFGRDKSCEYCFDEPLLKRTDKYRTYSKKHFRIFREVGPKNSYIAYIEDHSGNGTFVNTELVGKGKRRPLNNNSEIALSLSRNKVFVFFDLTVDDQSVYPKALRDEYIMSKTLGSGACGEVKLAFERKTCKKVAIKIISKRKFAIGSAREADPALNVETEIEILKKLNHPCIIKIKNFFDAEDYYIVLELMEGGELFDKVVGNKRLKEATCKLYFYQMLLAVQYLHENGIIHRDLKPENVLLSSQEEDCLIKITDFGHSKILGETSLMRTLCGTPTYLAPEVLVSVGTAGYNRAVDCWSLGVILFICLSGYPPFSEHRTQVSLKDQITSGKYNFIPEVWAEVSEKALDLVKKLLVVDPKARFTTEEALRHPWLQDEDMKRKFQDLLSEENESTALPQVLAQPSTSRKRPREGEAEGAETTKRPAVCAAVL
Sequence of Serine/threonine-protein kinase SIK1 (Homo sapiens) (P57059 whole entry, canonical isoform): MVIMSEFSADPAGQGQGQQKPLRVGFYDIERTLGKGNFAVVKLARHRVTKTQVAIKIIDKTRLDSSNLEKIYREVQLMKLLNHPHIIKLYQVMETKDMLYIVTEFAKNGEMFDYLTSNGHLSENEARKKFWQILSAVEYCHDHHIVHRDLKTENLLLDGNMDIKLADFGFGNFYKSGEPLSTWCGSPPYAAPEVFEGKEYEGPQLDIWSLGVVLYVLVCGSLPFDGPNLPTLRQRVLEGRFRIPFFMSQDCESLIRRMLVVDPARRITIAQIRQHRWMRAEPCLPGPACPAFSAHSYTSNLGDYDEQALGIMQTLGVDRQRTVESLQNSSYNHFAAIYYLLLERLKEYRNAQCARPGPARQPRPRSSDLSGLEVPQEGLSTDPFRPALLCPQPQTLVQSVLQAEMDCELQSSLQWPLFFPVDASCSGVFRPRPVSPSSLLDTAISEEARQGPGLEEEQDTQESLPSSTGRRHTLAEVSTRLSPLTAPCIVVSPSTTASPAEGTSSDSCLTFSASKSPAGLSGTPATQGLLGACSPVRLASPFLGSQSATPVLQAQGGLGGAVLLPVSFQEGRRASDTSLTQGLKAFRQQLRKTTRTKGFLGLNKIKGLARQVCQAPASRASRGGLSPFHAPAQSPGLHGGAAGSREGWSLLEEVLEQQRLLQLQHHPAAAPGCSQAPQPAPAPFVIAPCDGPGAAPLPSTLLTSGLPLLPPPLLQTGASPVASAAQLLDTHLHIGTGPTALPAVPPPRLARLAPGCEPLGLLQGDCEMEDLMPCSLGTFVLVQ
Sequence of Casein kinase I isoform delta (Homo sapiens) (P48730 whole entry, looked up, canonical isoform): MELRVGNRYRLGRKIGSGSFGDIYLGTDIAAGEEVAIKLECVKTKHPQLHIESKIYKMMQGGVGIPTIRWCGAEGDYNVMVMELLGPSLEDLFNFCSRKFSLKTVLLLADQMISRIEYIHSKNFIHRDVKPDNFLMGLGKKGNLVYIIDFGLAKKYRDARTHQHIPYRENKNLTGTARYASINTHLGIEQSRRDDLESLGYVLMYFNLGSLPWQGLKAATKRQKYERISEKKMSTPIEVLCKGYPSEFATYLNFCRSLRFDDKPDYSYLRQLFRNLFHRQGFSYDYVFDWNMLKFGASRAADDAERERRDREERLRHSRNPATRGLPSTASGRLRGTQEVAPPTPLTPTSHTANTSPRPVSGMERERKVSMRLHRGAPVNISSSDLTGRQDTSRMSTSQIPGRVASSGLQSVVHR
Sequence of Phosphatidylinositol 4,5-bisphosphate 3-kinase catalytic subunit beta isoform (Homo sapiens) (P42338 whole entry, looked up, canonical isoform): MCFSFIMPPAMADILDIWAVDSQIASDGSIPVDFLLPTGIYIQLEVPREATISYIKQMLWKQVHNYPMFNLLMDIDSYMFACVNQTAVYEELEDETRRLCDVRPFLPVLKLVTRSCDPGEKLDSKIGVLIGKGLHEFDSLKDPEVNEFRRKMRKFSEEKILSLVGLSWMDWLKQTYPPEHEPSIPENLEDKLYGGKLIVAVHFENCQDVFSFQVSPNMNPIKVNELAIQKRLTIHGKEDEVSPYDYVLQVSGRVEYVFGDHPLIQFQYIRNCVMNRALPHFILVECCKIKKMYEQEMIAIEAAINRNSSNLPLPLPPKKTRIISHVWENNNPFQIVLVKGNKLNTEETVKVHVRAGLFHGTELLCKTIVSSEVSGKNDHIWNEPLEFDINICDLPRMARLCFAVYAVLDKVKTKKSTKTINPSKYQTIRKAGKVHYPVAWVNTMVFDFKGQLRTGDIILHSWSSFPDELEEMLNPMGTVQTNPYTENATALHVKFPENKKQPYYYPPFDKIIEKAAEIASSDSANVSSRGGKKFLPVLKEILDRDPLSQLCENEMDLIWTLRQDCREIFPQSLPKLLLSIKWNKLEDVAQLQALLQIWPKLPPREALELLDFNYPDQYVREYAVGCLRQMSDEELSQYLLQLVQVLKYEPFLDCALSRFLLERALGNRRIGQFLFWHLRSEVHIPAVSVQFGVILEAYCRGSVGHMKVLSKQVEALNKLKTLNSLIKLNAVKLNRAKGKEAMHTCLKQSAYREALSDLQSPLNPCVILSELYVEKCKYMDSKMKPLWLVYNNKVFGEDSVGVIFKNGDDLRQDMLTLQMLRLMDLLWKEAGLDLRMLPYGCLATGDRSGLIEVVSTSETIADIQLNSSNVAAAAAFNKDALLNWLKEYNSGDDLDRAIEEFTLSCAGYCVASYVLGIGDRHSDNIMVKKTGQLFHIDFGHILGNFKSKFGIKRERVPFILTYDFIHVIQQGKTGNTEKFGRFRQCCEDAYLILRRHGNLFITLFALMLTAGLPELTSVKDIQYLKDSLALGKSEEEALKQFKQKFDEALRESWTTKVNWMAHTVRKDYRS
Sequence of Myosin light chain kinase (Homo sapiens) (Q32MK0 whole entry): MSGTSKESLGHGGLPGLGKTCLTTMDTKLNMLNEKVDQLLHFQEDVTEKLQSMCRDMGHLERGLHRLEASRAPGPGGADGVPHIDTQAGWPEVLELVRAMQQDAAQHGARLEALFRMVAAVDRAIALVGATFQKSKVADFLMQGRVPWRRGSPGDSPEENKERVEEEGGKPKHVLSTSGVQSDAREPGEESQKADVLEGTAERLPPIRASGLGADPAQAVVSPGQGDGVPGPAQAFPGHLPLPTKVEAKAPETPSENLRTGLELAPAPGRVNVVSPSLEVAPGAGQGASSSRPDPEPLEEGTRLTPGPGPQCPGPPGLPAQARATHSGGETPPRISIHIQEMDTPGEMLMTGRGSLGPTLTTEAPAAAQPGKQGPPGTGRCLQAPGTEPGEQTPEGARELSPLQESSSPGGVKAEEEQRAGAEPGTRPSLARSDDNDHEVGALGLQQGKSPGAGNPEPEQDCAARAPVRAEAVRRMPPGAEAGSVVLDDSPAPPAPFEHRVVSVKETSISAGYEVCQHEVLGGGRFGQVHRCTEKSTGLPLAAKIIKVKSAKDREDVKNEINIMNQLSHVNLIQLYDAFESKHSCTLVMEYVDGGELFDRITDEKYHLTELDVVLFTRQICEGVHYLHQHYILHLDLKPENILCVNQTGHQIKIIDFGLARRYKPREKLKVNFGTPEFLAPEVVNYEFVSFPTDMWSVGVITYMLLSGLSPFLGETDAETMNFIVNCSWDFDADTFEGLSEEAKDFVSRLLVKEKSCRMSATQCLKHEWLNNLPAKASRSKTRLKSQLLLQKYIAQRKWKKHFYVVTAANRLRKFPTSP
Sequence of Cyclin-dependent kinase 5 (Homo sapiens) (Q00535 whole entry, looked up): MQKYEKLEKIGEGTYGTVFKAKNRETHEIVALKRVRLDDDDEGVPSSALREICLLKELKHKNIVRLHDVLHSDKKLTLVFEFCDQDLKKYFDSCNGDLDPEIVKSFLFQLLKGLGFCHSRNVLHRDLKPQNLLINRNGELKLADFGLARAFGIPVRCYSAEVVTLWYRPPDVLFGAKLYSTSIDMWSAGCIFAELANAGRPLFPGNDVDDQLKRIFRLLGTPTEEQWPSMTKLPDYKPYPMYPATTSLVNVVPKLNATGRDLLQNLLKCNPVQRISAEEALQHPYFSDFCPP

With `CCN1CCN(Cc2ccc(NC(=O)c3ccc(C)c(/C=C/c4cnc5[nH]ccc5c4OC)c3)cc2C(F)(F)F)CC1`, the inhibition in experiment [1] is 84%; in [2] it was 26.6%; in experiment [3], 2.9%. Further, the residual activity worked out at 0.25% in [4] and 100% in experiment [5].
With `CCN1CCN(Cc2ccc(NC(=O)c3ccc(C)c(Oc4ccnc5[nH]ccc45)c3)cc2C(F)(F)F)CC1`, the inhibition result in experiment [6] and in experiment [7] was “inactive” each time. In addition, the inhibition in experiment [8] was found to be 4.1%. Moreover, the percent of control in [9] amounted to 0.55%.
With `CNc1cc(Oc2cc(C(=O)Nc3cc(N4CCN(C)CC4)cc(C(F)(F)F)c3)ccc2C)ncn1`, the inhibition is 2.6% in experiment [10], -1.3% in experiment [11], 39.1% in experiment [12] and 35.6% in [13].

In general, inhibition refers to the relative decrease from the control value, in per cent. The term residual activity denotes the activity still measured, relative to the control.

Source of the values: ChEMBL document CHEMBL5696442, “Discovery of type II inhibitors of TGFβ-activated kinase 1 (TAK1) and mitogen-activated protein kinase kinase kinase kinase 2 (MAP4K2)” (J Med Chem, 2015).
